Measured values published in ChEMBL document CHEMBL2021842, “COMPARE analysis of the toxicity of an iminoquinone derivative of the imidazo[5,4-f]benzimidazoles with NAD(P)H:quinone oxidoreductase 1 (NQO1) activity and computational docking of quinones as NQO1 substrates” (Bioorg Med Chem, 2012).

Legend:
Type in all cases: functional
Conditions in all cases: read-out: Activity
SK-MEL-2 = experiment: Growth inhibition of human SK-MEL-2 cells assessed as cell growth at 10 uM relative to untreated control
Method in brief: (§1)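 First stage of the NCI DTP 60 human tumour cell-line screen. Cells were exposed to a single dose of 10 µM. Output is reported as growth % relative to control.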

NCI-H226 = experiment: Growth inhibition of human NCI-H226 cells assessed as cell growth at 10 uM relative to untreated control; method in brief: as §1
PC-3 = experiment: Growth inhibition of human PC3 cells assessed as cell growth at 10 uM relative to untreated control; method in brief: as §1
HCC 2998 = experiment: Growth inhibition of human HCC2998 cells assessed as cell growth at 10 uM relative to untreated control
Method in brief: (§2)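 NCI DTP 60-cell-line screen, first stage: a single 10 µM dose of compound given to the human tumour panel. Result reported as percent growth relative to control, on a mean growth graph.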

DU-145 = experiment: Growth inhibition of human DU145 cells assessed as cell growth at 10 uM relative to untreated control; method in brief: as §2
UO-31 = experiment: Growth inhibition of human UO31 cells assessed as cell growth at 10 uM relative to untreated control
Method in brief: (§3)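 This is the first stage of the NCI DTP 60-human-tumour-cell-line screen, covering nine tissue types. Cells receive a single dose of the test compound, and the output is reported as mean growth %.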

OVCAR-5 = experiment: Growth inhibition of human OVCAR5 cells assessed as cell growth at 10 uM relative to untreated control; method in brief: as §1
BT-549 = experiment: Growth inhibition of human BT549 cells assessed as cell growth at 10 uM relative to untreated control; method in brief: as §2
CCRF-CEM = experiment: Growth inhibition of human CCRF-CEM cells assessed as cell growth at 10 uM relative to untreated control; method in brief: as §2
HT-29 = experiment: Growth inhibition of human HT-29 cells assessed as cell growth at 10 uM relative to untreated control; method in brief: as §2
HCT-116 = experiment: Growth inhibition of human HCT116 cells assessed as cell growth at 10 uM relative to untreated control; method in brief: as §2
SF-268 = experiment: Growth inhibition of human SF268 cells assessed as cell growth at 10 uM relative to untreated control; method in brief: as §1
NCI-H322M = experiment: Growth inhibition of human NCI-H322M cells assessed as cell growth at 10 uM relative to untreated control; method in brief: as §1
EKVX = experiment: Growth inhibition of human EKVX cells assessed as cell growth at 10 uM relative to untreated control; method in brief: as §2
SF-295 = experiment: Growth inhibition of human SF295 cells assessed as cell growth at 10 uM relative to untreated control; method in brief: as §1
[1] = Growth inhibition of human Hs 578T cells assessed as cell growth at 10 uM relative to untreated control; method in brief: as §2
MDA-MB-435 = experiment: Growth inhibition of human MDA-MB-435 cells assessed as cell growth at 10 uM relative to untreated control; method in brief: as §1
HCT-15 = experiment: Growth inhibition of human HCT15 cells assessed as cell growth at 10 uM relative to untreated control; method in brief: as §2
MDA-MB-231 = experiment: Growth inhibition of human MDA-MB-231 cells assessed as cell growth at 10 uM relative to untreated control; method in brief: as §1
NCI/ADR-RES = experiment: Growth inhibition of human NCI/ADR-RES cells assessed as cell growth at 10 uM relative to untreated control; method in brief: as §1
HOP-62 = experiment: Growth inhibition of human HOP62 cells assessed as cell growth at 10 uM relative to untreated control; method in brief: as §2
SNB-19 = experiment: Growth inhibition of human SNB19 cells assessed as cell growth at 10 uM relative to untreated control; method in brief: as §3
SN12C = experiment: Growth inhibition of human SN12C cells assessed as cell growth at 10 uM relative to untreated control; method in brief: as §3
OVCAR-3 = experiment: Growth inhibition of human OVCAR3 cells assessed as cell growth at 10 uM relative to untreated control; method in brief: as §1
[2] = Growth inhibition of human […] cells assessed as cell growth at 10 uM relative to untreated control; method in brief: as §1
HL-60(TB) = experiment: Growth inhibition of human HL-60(TB) cells assessed as cell growth at 10 uM relative to untreated control
Method in brief: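 NCI DTP NCI-60 screen, first stage: a single dose applied to 60 human tumour cell lines from nine tissue types. Output is reported as growth %.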

SK-MEL-5 = experiment: Growth inhibition of human SK-MEL-5 cells assessed as cell growth at 10 uM relative to untreated control; method in brief: as §1
Malme-3M = experiment: Growth inhibition of human MALME-3M cells assessed as cell growth at 10 uM relative to untreated control; method in brief: as §2
HOP-92 = experiment: Growth inhibition of human HOP92 cells assessed as cell growth at 10 uM relative to untreated control; method in brief: as §2
TK-10 = experiment: Growth inhibition of human TK10 cells assessed as cell growth at 10 uM relative to untreated control; method in brief: as §3
T47D = experiment: Growth inhibition of human T47D cells assessed as cell growth at 10 uM relative to untreated control; method in brief: as §3
MCF7 = experiment: Growth inhibition of human MCF7 cells assessed as cell growth at 10 uM relative to untreated control; method in brief: as §1
K562 = experiment: Growth inhibition of human K562 cells assessed as cell growth at 10 uM relative to untreated control; method in brief: as §2
SW-620 = experiment: Growth inhibition of human SW620 cells assessed as cell growth at 10 uM relative to untreated control; method in brief: as §3
SF-539 = experiment: Growth inhibition of human SF539 cells assessed as cell growth at 10 uM relative to untreated control; method in brief: as §1
SR = experiment: Growth inhibition of human SR cells assessed as cell growth at 10 uM relative to untreated control; method in brief: as §3
ACHN = experiment: Growth inhibition of human ACHN cells assessed as cell growth at 10 uM relative to untreated control; method in brief: as §2
MOLT-4 = experiment: Growth inhibition of human MOLT4 cells assessed as cell growth at 10 uM relative to untreated control; method in brief: as §1
M14 = experiment: Growth inhibition of human M14 cells assessed as cell growth at 10 uM relative to untreated control; method in brief: as §2
NCI-H23 = experiment: Growth inhibition of human NCI-H23 cells assessed as cell growth at 10 uM relative to untreated control; method in brief: as §1
KM12 = experiment: Growth inhibition of human KM12 cells assessed as cell growth at 10 uM relative to untreated control; method in brief: as §2
CAKI-1 = experiment: Growth inhibition of human Caki1 cells assessed as cell growth at 10 uM relative to untreated control; method in brief: as §2
LOX IMVI = experiment: Growth inhibition of human LOXIMVI cells assessed as cell growth at 10 uM relative to untreated control; method in brief: as §2
UACC-62 = experiment: Growth inhibition of human UACC62 cells assessed as cell growth at 10 uM relative to untreated control; method in brief: as §3
IGROV-1 = experiment: Growth inhibition of human IGROV1 cells assessed as cell growth at 10 uM relative to untreated control; method in brief: as §2
NCI-H522 = experiment: Growth inhibition of human NCI-H522 cells assessed as cell growth at 10 uM relative to untreated control; method in brief: as §1
MDA-MB-468 = experiment: Growth inhibition of human MDA-MB-468 cells assessed as cell growth at 10 uM relative to untreated control; method in brief: as §1
NCI-H460 = experiment: Growth inhibition of human NCI-H460 cells assessed as cell growth at 10 uM relative to untreated control; method in brief: as §1
A498 = experiment: Growth inhibition of human A498 cells assessed as cell growth at 10 uM relative to untreated control; method in brief: as §2
SK-MEL-28 = experiment: Growth inhibition of human SK-MEL-28 cells assessed as cell growth at 10 uM relative to untreated control; method in brief: as §1
SNB-75 = experiment: Growth inhibition of human SNB75 cells assessed as cell growth at 10 uM relative to untreated control; method in brief: as §3
SK-OV-3 = experiment: Growth inhibition of human SKOV3 cells assessed as cell growth at 10 uM relative to untreated control; method in brief: as §1
786-0 = experiment: Growth inhibition of human 786-0 cells assessed as cell growth at 10 uM relative to untreated control; method in brief: as §2
RXF 393 = experiment: Growth inhibition of human RXF393 cells assessed as cell growth at 10 uM relative to untreated control; method in brief: as §1

Q: For N=C1c2nc3n(c2C(=O)c2nc4n(c21)CCCCC4)CCCCC3, which growth at 10 µM (SK-MEL-2) is on record?
A: 118%

Q: And the growth at 10 µM (NCI-H226)?
A: 98.2%

Q: What about the growth at 10 µM (PC-3) of the same compound?
A: 113%

Q: And the growth at 10 µM (HCC 2998)?
A: 112%

Q: What about the growth at 10 µM (DU-145) of the same compound?
A: 113%

Q: What about the growth at 10 µM (UO-31) of the same compound?
A: 83.7%

Q: And the growth at 10 µM (OVCAR-5)?
A: 123%

Q: What about the growth at 10 µM (BT-549) of the same compound?
A: 110%

Q: And the growth at 10 µM (CCRF-CEM)?
A: 104%

Q: What about the growth at 10 µM (HT-29) of the same compound?
A: 106%

Q: What about the growth at 10 µM (HCT-116) of the same compound?
A: 107%

Q: What about the growth at 10 µM (SF-268) of the same compound?
A: 108%

Q: And the growth at 10 µM (NCI-H322M)?
A: 110%

Q: What about the growth at 10 µM (EKVX) of the same compound?
A: 103%

Q: And the growth at 10 µM (SF-295)?
A: 93.8%

Q: What about the growth at 10 µM [1] of the same compound?
A: 112%

Q: And the growth at 10 µM (MDA-MB-435)?
A: 111%

Q: What about the growth at 10 µM (HCT-15) of the same compound?
A: 109%

Q: And the growth at 10 µM (MDA-MB-231)?
A: 117%

Q: What about the growth at 10 µM (NCI/ADR-RES) of the same compound?
A: 110%

Q: What about the growth at 10 µM (HOP-62) of the same compound?
A: 122%

Q: And the growth at 10 µM (SNB-19)?
A: 113%

Q: What about the growth at 10 µM (SN12C) of the same compound?
A: 106%

Q: What about the growth at 10 µM (OVCAR-3) of the same compound?
A: 111%

Q: And the growth at 10 µM [2]?
A: 99.1%

Q: What about the growth at 10 µM (HL-60(TB)) of the same compound?
A: 103%

Q: What about the growth at 10 µM (SK-MEL-5) of the same compound?
A: 88.7%

Q: And the growth at 10 µM (Malme-3M)?
A: 103%

Q: And the growth at 10 µM (HOP-92)?
A: 126%

Q: And the growth at 10 µM (TK-10)?
A: 142%

Q: And the growth at 10 µM (T47D)?
A: 116%

Q: And the growth at 10 µM (MCF7)?
A: 94.5%

Q: And the growth at 10 µM (K562)?
A: 102%

Q: And the growth at 10 µM (SW-620)?
A: 105%

Q: What about the growth at 10 µM (SF-539) of the same compound?
A: 105%

Q: And the growth at 10 µM (SR)?
A: 91.8%

Q: And the growth at 10 µM (ACHN)?
A: 105%

Q: And the growth at 10 µM (MOLT-4)?
A: 93.7%

Q: And the growth at 10 µM (M14)?
A: 108%

Q: And the growth at 10 µM (NCI-H23)?
A: 97.3%

Q: And the growth at 10 µM (KM12)?
A: 106%

Q: And the growth at 10 µM (CAKI-1)?
A: 95.1%

Q: And the growth at 10 µM (LOX IMVI)?
A: 92%

Q: What about the growth at 10 µM (UACC-62) of the same compound?
A: 110%

Q: And the growth at 10 µM (IGROV-1)?
A: 130%

Q: What about the growth at 10 µM (NCI-H522) of the same compound?
A: 90.9%

Q: What about the growth at 10 µM (MDA-MB-468) of the same compound?
A: 99.8%

Q: And the growth at 10 µM (NCI-H460)?
A: 92.6%

Q: What about the growth at 10 µM (A498) of the same compound?
A: 91.6%

Q: And the growth at 10 µM (SK-MEL-28)?
A: 118%

Q: And the growth at 10 µM (SNB-75)?
A: 105%

Q: And the growth at 10 µM (SK-OV-3)?
A: 107%

Q: And the growth at 10 µM (786-0)?
A: 120%

Q: And the growth at 10 µM (RXF 393)?
A: 102%
